pIC50, pKi: −log10 of the molar value. Active and inactive are the calls of the source. No cut-off for these calls is given here.
Legend:
Elastase [1] = molecular target: T1, Elastase (Pseudomonas aeruginosa (strain ATCC 15692 / PAO1 / 1C / PRS 101 / LMG12228), UniProt P14756); test: Inhibition of Pseudomonas aeruginosa PA14 LasB using 2-Aminobenzoyl-AlaGly-Leu-Ala-4-Nitrobenzylamide as fluorogenic substrate preincubated for 15 mins followed by substrate addition measured after 60 mins by FRET assay
T1 sequence (P14756 whole entry): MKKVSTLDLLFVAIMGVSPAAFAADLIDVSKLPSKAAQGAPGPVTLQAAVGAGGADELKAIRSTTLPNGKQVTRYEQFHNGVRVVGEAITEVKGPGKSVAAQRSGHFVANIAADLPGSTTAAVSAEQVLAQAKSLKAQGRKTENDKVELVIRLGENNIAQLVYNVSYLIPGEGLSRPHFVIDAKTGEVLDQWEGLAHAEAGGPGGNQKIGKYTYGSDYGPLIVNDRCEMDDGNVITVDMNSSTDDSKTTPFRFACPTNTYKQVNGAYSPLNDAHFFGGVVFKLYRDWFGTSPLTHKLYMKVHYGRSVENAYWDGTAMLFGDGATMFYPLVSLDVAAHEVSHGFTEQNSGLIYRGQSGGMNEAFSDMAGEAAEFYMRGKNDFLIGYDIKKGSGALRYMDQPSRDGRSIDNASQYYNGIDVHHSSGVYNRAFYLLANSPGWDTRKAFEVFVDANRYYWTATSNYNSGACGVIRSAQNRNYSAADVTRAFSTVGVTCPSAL
Procedure, shortened: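 IC50 from at least two independent experiments, each run in duplicate. Thioacetate analogues were scored as percent inhibition at 200 μM.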

HepG2 = test: Cytotoxicity against human HepG2 cells assessed as reduction in cell viability by MTT assay; assay type: cell-based
HEK293 = test: Cytotoxicity against HEK293 cells assessed as reduction in cell viability by MTT assay; assay type: cell-based; details: Homo sapiens
A549 = test: Cytotoxicity against human A549 cells assessed as reduction in cell viability by MTT assay; assay type: cell-based
Pseudomonas aeruginosa = test: Toxicity in Pseudomonas aeruginosa PA14 assessed as reduction in bacterial growth after 18 hrs; assay type: organism-based; details: in vivo
Collagenase ColH = molecular target: T2, Collagenase ColH (Hathewaya histolytica, UniProt Q46085); test: Inhibition of Clostridium histolyticum ColH peptidase domain expressed in Escherichia coli BL21(DE3) cells using Mca-Ala-Gly-Pro-Pro-Gly-Pro-Dpa-Gly-Arg-NH2 as substrate preincubated for 1 hr followed by substrate addition measured for 2 mins by FRET assay
T2 sequence (Q46085 whole entry): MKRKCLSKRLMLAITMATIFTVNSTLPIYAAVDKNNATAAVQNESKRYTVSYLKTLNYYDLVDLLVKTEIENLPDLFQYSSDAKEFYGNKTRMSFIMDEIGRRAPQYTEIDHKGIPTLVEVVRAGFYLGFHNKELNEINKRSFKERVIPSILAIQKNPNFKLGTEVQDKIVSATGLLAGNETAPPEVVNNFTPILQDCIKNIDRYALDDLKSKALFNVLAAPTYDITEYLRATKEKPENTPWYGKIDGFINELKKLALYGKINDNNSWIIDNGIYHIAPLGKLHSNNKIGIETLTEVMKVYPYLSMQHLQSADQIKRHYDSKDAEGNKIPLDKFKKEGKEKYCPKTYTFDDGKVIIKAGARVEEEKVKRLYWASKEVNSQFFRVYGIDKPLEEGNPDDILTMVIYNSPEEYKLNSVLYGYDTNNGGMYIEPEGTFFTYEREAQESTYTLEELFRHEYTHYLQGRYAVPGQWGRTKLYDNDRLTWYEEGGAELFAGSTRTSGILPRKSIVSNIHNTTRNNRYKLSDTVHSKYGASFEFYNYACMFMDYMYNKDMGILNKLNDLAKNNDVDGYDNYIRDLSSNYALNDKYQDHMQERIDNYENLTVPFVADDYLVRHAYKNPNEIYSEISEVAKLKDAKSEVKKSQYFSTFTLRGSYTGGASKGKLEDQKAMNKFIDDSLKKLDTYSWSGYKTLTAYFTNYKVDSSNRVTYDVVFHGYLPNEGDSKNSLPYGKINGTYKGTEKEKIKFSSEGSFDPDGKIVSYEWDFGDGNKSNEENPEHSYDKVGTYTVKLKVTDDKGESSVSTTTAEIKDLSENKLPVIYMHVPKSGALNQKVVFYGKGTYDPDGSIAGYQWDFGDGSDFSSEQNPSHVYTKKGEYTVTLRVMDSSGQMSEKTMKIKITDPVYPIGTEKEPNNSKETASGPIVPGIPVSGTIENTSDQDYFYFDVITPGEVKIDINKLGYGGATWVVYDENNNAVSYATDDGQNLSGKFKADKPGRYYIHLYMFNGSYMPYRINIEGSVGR
Procedure, shortened: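 Peptidolytic ColH-PD activity read by FRET. Compounds were first screened at 1 μM (means of three independent experiments), then tested dose-response with the reducing agent TCEP present. IC50 values came from at least two independent experiments run in duplicate.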

Elastase [2] = molecular target: T1, Elastase; test: Inhibition of Pseudomonas aeruginosa LasB using aminobenzoyl-Ala-Gly-Leu-Ala-p-nitro-benzyl-amide as fluorogenic substrate by fluorimetric assay
[3] = Toxicity in 1 day post-fertilized zebrafish embryo AB measured up to 120 hrs post-fertilization by microscopic analysis; design: species or system Danio rerio; details: in vivo, read-out: MTC
Procedure, shortened: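 Embryos were placed singly per well, 10 per condition, in freshly prepared compound at 2–100 μM with 1% DMSO final. Defects, heart rate, touch-evoked locomotion and survival were scored daily by microscopy; read-out was maximum tolerated concentration.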

Bacillus cereus = test: Ex vivo inhibition of Bacillus cereus Q1 ColQ1-mediated collagenolytic-activity in pig skin explant assessed as reduction in hydroxyproline release up to 400 uM preincubated for 1 hr followed by skin explant addition and measured upto 24 hrs by spectrophotometric assay
Procedure, shortened: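 Pig skin explant punches, stored in DMEM with 15% glycerol at −80 °C, incubated in DMEM with 300 nM ColQ1, 4 mM CaCl2 and 10 μM ZnCl2. Compound pre-incubated with the enzyme mixture for 1 h at 37 °C, 5% CO2, then explant added, shaken at 300 rpm at 37 °C. Medium sampled at time points; hydroxyproline measured by absorbance against a hydroxyproline calibration curve.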

Hathewaya histolytica = test: Toxicity in Clostridium histolyticum DSM 1126 assessed as reduction in bacterial growth after 48 hrs; assay type: organism-based; details: in vivo
Procedure, shortened: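 Brain heart infusion broth; inoculum adjusted to McFarland 2 then prediluted 1:100. […] Means of at least two independent determinations.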

SMILES: CC(=O)SCC1CC(=O)N(c2ccccc2)C1=O (stereo unspecified)
- pIC50 (Elastase [1]): < 3.70

SMILES: COc1ccc(N2C(=O)CC(SC(C)=O)C2=O)cc1 (stereo unspecified)
- pIC50 (Elastase [1]): < 3.70

SMILES: CC(=O)SCC1CC(=O)N(c2ccc(Cl)c(Cl)c2)C1=O (stereo unspecified)
- pIC50 (Elastase [1]): < 3.70

SMILES: O=C1CC(S)C(=O)N1c1ccc(Cl)c(Cl)c1 (stereo unspecified)
- pIC50 (HepG2): < 4.00
- pIC50 (HEK293): < 4.00
- pIC50 (A549): < 4.00
- MIC (Pseudomonas aeruginosa): > 100 µM

SMILES: COc1ccc(N2C(=O)CC(CSC(C)=O)C2=O)cc1 (stereo unspecified)
- pIC50 (Elastase [1]): < 3.70

SMILES: CC(=O)c1ccc(NC(=O)CS)cc1
- pIC50 (Collagenase ColH): 7.77
- pIC50 (HepG2): < 4.00
- pIC50 (HEK293): < 4.00
- pIC50 (A549): < 4.00

SMILES: CC(=O)SCC1CC(=O)N(c2ccc(C(C)=O)cc2)C1=O (stereo unspecified)
- pIC50 (Elastase [1]): < 3.70

SMILES: CC(=O)c1ccc(N2C(=O)CC(CS)C2=O)cc1 (stereo unspecified)
- pIC50 (Elastase [1]): < 3.70

SMILES: CC(=O)SC1CC(=O)N(c2ccc(Cl)c(Cl)c2)C1=O (stereo unspecified)
- pIC50 (Elastase [1]): < 3.70

SMILES: O=C1CC(CS)C(=O)N1c1ccc(Cl)c(Cl)c1 (stereo unspecified)
- MIC (Pseudomonas aeruginosa): > 100 µM

SMILES: NC(=O)[C@H](Cc1ccc(O)cc1)NC(=O)[C@H](Cc1c[nH]c2ccccc12)NC(=O)CS
- pKi (Elastase [2]): 7.39

SMILES: O=C1CC(S)C(=O)N1c1ccc(F)c(F)c1 (stereo unspecified)
- MNTC [3]: ≥ 30 µM
- MIC (Pseudomonas aeruginosa): > 100 µM

SMILES: O=C1CC(CS)C(=O)N1c1ccc(F)c(F)c1 (stereo unspecified)
- MIC (Pseudomonas aeruginosa): > 100 µM

SMILES: CC(=O)SC1CC(=O)N(c2ccc(OC(F)(F)F)c(Cl)c2)C1=O (stereo unspecified)
- pIC50 (Elastase [1]): < 3.70

SMILES: CC(=O)c1ccc(N2C(=O)CC(S)C2=O)cc1 (stereo unspecified)
- pIC50 (HepG2): < 4.00
- pIC50 (HEK293): < 4.00
- pIC50 (A549): < 4.00
- MNTC [3]: ≥ 30 µM
- inhibition (Bacillus cereus): Active
- MIC (Hathewaya histolytica): > 100 µM

SMILES: O=C(CS)Nc1ccc(Cl)c(Cl)c1
- pIC50 (HepG2): < 4.00
- pIC50 (HEK293): < 4.00
- pIC50 (A549): < 4.00
- MNTC [3]: 10 µM

From ChEMBL document CHEMBL4619769, “N-Aryl-3-mercaptosuccinimides as Antivirulence Agents Targeting Pseudomonas aeruginosa Elastase and Clostridium Collagenases” (J Med Chem, 2020)
